Experimental data reported in ChEMBL document CHEMBL3244345, “Cytostatic quinones. 3. Synthesis of benzotriazolequinones by a new oxidation with m-chloroperbenzoic acid. Biochemical studies” (1978).
Converted amounts (≈) assume the structure as drawn. The source made the active and inactive calls. No cut-off for these calls is given here.

Legend:
KB = experiment: Cytostatic activity against human KB cells assessed as growth inhibition after 72 hrs by colorimetric method; format: functional; settings: read-out: ED50 (the source's name)
Outline: (§1)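 HeLa or KB cells at 10⁵ cells/mL in Minimal Medium Eagle with 10% fetal calf serum were incubated at 37 °C in Leighton tubes. After the cells attached (2-3 h), compound was added in sterile saline with 0.05% Tween 80, making up 10% of the final volume. After 72 h at 37 °C, growth was read as cell protein (Oyama–Eagle colorimetric method). 6-Mercaptopurine was the positive control. ED₅₀ was derived.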

Ehrlich [1] = experiment: Inhibition of DNA synthesis in mouse Ehrlich ascite carcinoma cells assessed as incorporation of [3H]thymidine after 1.5 hrs by liquid scintillation spectrophotometer; format: functional, cell-based
Outline: (§2)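 Ehrlich ascites cells were taken from mice bearing 7-day nonbloody tumors, washed in saline, and resuspended at 5×10⁵ cells/mL in Eagle Spinner medium with 10% fetal calf serum. They were stirred 1.5 h at 37 °C with compound and one labelled precursor: [¹⁴C]glucose 0.2 μCi, [³H]thymidine 0.1 μCi, [³H]uridine 0.5 μCi, or [³H]proline. Then 1 mL samples were diluted in cold saline and pelleted.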

Ehrlich [2] = experiment: Inhibition of protein synthesis in mouse Ehrlich ascite carcinoma cells assessed as incorporation of [3H]proline after 1.5 hrs by liquid scintillation spectrophotometer; format: functional, cell-based; outline: as §2
Ehrlich [3] = experiment: Inhibition of RNA synthesis in mouse Ehrlich ascite carcinoma cells assessed as incorporation of [3H]uridine after 1.5 hrs by liquid scintillation spectrophotometer; format: functional, cell-based; outline: as §2
HeLa = experiment: Cytostatic activity against human HeLa cells assessed as growth inhibition after 72 hrs by colorimetric method; format: functional; settings: read-out: ED50 (the source's name); outline: as §1
Ehrlich [4] = experiment: Inhibition of [3H]glucose uptake in mouse Ehrlich ascite carcinoma cells after 1.5 hrs by liquid scintillation spectrophotometer; format: functional, cell-based; settings: in the assay text read “[14C]glucose” for “[3H]glucose”; outline: as §2
Ehrlich [5] = experiment: Irreversible inhibition of RNA synthesis in mouse Ehrlich ascite carcinoma cells assessed as incorporation of [3H]uridine at 10 ug/ml after 1.5 hrs by liquid scintillation spectrophotometer; format: functional, cell-based
Outline: (§3)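 For reversibility, Ehrlich ascites cells were preincubated 1.5 h at 37 °C with or without 10 μg/mL quinone. They were washed in saline at room temperature and resuspended in fresh Eagle Spinner medium. They were then incubated at 37 °C with radiolabelled glucose, thymidine, uridine or proline at the same amounts as the direct assay. Samples were taken over time to follow incorporation.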

Ehrlich [6] = experiment: Irreversible inhibition of protein synthesis in mouse Ehrlich ascite carcinoma cells assessed as incorporation of [3H]proline at 10 ug/ml after 1.5 hrs by liquid scintillation spectrophotometer; format: functional, cell-based; outline: as §3
Ehrlich [7] = experiment: Irreversible inhibition of DNA synthesis in mouse Ehrlich ascite carcinoma cells assessed as incorporation of [3H]thymidine at 10 ug/ml after 1.5 hrs by liquid scintillation spectrophotometer; format: functional, cell-based; outline: as §3
Ehrlich [8] = experiment: Irreversible inhibition of [3H]glucose uptake in mouse Ehrlich ascite carcinoma cells at 10 ug/ml after 1.5 hrs by liquid scintillation spectrophotometer; format: functional, cell-based; settings: in the assay text read “[14C]glucose” for “[3H]glucose”; outline: as §3

Compound	EC50 (KB) [µg/mL]	inhibition (Ehrlich [1])	inhibition (Ehrlich [2])	inhibition (Ehrlich [3])	EC50 (HeLa) [µg/mL]	inhibition (Ehrlich [4])	inhibition (Ehrlich [5])	inhibition (Ehrlich [6])	inhibition (Ehrlich [7])	inhibition (Ehrlich [8])
COC(=O)Cn1nc2c(n1)C(=O)C(C)=C(C)C2=O	4 (≈ 16 µM)	Active	Active	Active	1 (≈ 4.01 µM)	Active	–	–	–	–
Cc1cc2c(cc1C)[n+]([O-])nn2C	> 100	–	–	–	> 100	–	–	–	–	–
COC(=O)C(C)n1n[n+]([O-])c2cc(C)c(C)cc21 (stereo not given)	> 100	–	–	–	> 100	–	–	–	–	–
Cc1cc2c(cc1C)[n+]([O-])nn2Cc1ccccc1	> 100	–	–	–	> 100	–	–	–	–	–
Sc1ncnc2nc[nH]c12 [MERCAPTOPURINE ANHYDROUS]	0.1 (≈ 0.657 µM)	–	–	–	0.1 (≈ 0.657 µM)	–	–	–	–	–
COC(=O)C(C)n1nc2c(n1)C(=O)C(C)=C(C)C2=O (stereo not given)	3.5 (≈ 13.3 µM)	Active	Active	Active	0.9 (≈ 3.42 µM)	Active	–	–	–	–
CC1=C(C)C(=O)c2nn(C)nc2C1=O	3 (≈ 15.7 µM)	Active	Active	Active	0.5 (≈ 2.62 µM)	Active	–	–	–	–
COC(=O)Cn1n[n+]([O-])c2cc(C)c(C)cc21	> 100	–	–	–	> 100	–	–	–	–	–
CC1=C(C)C(=O)c2nn(Cc3ccccc3)nc2C1=O	3.5 (≈ 13.1 µM)	Active	Active	Active	0.8 (≈ 2.99 µM)	Active	–	–	–	–
COC(=O)Cn1nc2c(n1)C(=O)C(C)=CC2=O	1.5 (≈ 6.38 µM)	Active	Active	Active	0.5 (≈ 2.13 µM)	Active	Active	Active	Active	Active
CC1=CC(=O)c2nn(C)nc2C1=O	2.5 (≈ 14.1 µM)	Active	Active	Active	0.3 (≈ 1.69 µM)	Active	–	–	–	–
